# pIC50: −log10 of the molar value. Activity calls are given as the source filed them. The calls are words filed in the database; no cut-off is given here.
# Assays:
# Mus musculus [1] = species on record: Mus musculus; assay: Induction apoptosis in mouse betaD5 cells assessed as ROS production at 10 uM/L using DCFH-DA by flow cytometry relative to control; format: functional, cell-based
# How it was run: (§1)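 Transgenic mouse cells exposed to compound at 10 µmol/L. ROS generation was measured by flow cytometry using the probe DCFH-DA.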
# A2B1 [2] = assay: Induction apoptosis in mouse A2B1 cells assessed as ROS production at 10 uM/L using DCFH-DA by flow cytometry relative to control; format: functional, cell-based; how it was run: as §1
# HeLa = assay: Cytotoxicity against human HeLa cells after 72 hrs by trypan blue assay; format: functional, cell-based
# How it was run: (§2)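 A-431, HeLa and HL-60 cells at 4×10^4 per well, incubated 24 h. HeLa and A-431 then received fresh medium. Graded compound concentrations were added for a further 72 h at 37 °C, 5% CO2. Viability was counted by Trypan blue exclusion. IC50 is the concentration giving 50% reduction in cell number versus control: ≥3 independent experiments, triplicate samples, mean ± SD.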
# yA3 [3] = assay: Cytotoxicity against mouse yA3 cells after 24 to 96 hrs by MTS assay; format: functional, cell-based
# How it was run: (§3)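 Mouse transgenic lines plated at 10^3 cells/well and left 24 h to attach. Drugs diluted in medium were added for 24 or 96 h. CellTiter 96 AQueous One (MTS) reagent was then added for 1 h at 37 °C, with absorbance read at 490 nm. Each condition was run in quintuplicate, and cytotoxicity was expressed as percent of controls.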
# Mus musculus [4] = species on record: Mus musculus; assay: Cytotoxicity against mouse betaD10 cells after 24 to 96 hrs by MTS assay; format: functional, cell-based; how it was run: as §3
# A2C12 [5] = assay: Induction apoptosis in mouse A2C12 cells assessed as relative caspase activity at 10 uM/L after 2 hrs by rhodamine 110 fluorescence assay; format: functional, cell-based
# How it was run: (§4)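 Cells were pretreated with compound (10 µmol/L) for 2 h. The cell-permeable caspase substrate (Asp)2-rhodamine 110 (10 µmol/L) was then added for 2 h more. Caspase cleavage releases fluorescent rhodamine 110, and the read-out was mean fluorescence.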
# Craf/Cmyc [6] = assay: Induction apoptosis in mouse Craf/Cmyc cells assessed as relative caspase activity at 10 uM/L after 2 hrs by rhodamine 110 fluorescence assay; format: functional; how it was run: as §4
# A2B1 [7] = assay: Induction apoptosis in mouse A2B1 cells assessed as relative caspase activity at 10 uM/L after 2 hrs by rhodamine 110 fluorescence assay; format: functional, cell-based; how it was run: as §4
# A2C12 [8] = assay: Cytotoxicity against mouse A2C12 cells after 24 to 96 hrs by MTS assay; format: functional, cell-based; how it was run: as §3
# B3 [9] = assay: Induction apoptosis in mouse B3 cells assessed as ROS production at 10 uM/L using DCFH-DA by flow cytometry relative to control; format: functional, cell-based; how it was run: as §1
# yD1 [10] = assay: Induction apoptosis in mouse yD1 cells assessed as ROS production at 10 uM/L using DCFH-DA by flow cytometry relative to control; format: functional, cell-based; how it was run: as §1
# [11] = biological target: DNA topoisomerase 2-alpha (Homo sapiens) (UniProt P11388); assay: Inhibition of human recombinant topoisomerase 2alpha-mediated relaxation of supercoiled pBR322 at up to 100 uM after 60 mins using ethidium bromide staining by agarose gel electrophoresis
# Sequence of DNA topoisomerase 2-alpha (Homo sapiens) (P11388 whole entry): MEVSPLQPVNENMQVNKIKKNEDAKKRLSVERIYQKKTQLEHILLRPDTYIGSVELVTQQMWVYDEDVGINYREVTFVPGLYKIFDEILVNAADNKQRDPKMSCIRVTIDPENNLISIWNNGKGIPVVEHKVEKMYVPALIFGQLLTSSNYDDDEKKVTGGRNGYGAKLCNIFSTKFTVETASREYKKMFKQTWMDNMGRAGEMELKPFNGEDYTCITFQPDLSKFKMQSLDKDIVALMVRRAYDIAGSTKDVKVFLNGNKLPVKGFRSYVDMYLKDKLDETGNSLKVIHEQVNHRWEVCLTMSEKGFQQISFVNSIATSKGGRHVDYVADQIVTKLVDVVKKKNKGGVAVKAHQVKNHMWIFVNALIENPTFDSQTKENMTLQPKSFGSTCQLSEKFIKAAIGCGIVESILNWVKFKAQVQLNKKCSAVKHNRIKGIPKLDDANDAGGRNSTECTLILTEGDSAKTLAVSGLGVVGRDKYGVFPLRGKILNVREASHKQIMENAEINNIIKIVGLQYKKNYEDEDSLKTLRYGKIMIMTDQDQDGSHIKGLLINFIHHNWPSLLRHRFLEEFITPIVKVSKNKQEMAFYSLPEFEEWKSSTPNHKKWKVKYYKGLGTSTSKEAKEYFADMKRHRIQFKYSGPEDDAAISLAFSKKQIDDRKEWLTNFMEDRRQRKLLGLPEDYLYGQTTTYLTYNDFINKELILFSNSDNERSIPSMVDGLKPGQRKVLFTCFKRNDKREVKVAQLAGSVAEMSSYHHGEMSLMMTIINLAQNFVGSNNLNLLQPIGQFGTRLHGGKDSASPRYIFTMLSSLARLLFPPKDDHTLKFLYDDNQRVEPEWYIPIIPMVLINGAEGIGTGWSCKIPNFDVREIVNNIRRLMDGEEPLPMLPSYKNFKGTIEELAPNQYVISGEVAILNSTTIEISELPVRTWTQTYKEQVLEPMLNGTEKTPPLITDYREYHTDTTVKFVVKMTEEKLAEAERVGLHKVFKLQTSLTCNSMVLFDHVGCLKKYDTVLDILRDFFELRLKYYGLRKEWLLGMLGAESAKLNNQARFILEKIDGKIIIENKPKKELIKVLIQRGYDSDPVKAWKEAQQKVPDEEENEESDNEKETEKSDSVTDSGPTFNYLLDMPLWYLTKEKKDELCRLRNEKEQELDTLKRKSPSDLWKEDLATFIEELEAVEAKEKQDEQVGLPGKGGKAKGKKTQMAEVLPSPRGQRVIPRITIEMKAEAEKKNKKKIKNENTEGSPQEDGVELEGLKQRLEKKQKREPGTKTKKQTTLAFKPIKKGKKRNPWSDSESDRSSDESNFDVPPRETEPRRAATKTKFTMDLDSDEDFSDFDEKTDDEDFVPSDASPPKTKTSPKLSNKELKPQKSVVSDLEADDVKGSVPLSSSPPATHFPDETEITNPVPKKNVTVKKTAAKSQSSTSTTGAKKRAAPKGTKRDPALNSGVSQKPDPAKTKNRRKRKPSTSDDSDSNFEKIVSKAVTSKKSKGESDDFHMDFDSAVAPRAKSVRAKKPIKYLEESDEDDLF
# How it was run: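 Supercoiled pBR322 (0.25 µg) with 1 U human recombinant topoisomerase IIα and test compound, 60 min at 37 °C in 20 µl reaction buffer. Stopped with SDS/bromophenol blue/glycerol plus 50 µg/mL proteinase K, 30 min at 37 °C. Separated on 1% agarose at room temperature, ethidium bromide stained (1 µg/mL, TAE), UV-visualized.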
# B3 [12] = assay: Induction apoptosis in mouse B3 cells assessed as relative caspase activity at 10 uM/L after 2 hrs by rhodamine 110 fluorescence assay; format: functional, cell-based; how it was run: as §4
# yA7 [13] = assay: Cytotoxicity against mouse yA7 cells after 24 to 96 hrs by MTS assay; format: functional, cell-based; how it was run: as §3
# yD12 [14] = assay: Induction apoptosis in mouse yD12 cells assessed as relative caspase activity at 10 uM/L after 2 hrs by rhodamine 110 fluorescence assay; format: functional, cell-based; how it was run: as §4
# Mus musculus [15] = species on record: Mus musculus; assay: Induction apoptosis in mouse betaD10 cells assessed as relative caspase activity at 10 uM/L after 2 hrs by rhodamine 110 fluorescence assay; format: functional, cell-based; how it was run: as §4
# yA3 [16] = assay: Induction apoptosis in mouse yA3 cells assessed as ROS production at 10 uM/L using DCFH-DA by flow cytometry relative to control; format: functional, cell-based; how it was run: as §1
# A-431 = assay: Cytotoxicity against human A431 cells after 72 hrs by trypan blue assay; format: functional, cell-based; conditions: A-431, 72 h; how it was run: as §2
# Nucleic Acid = assay: Binding affinity to salmon testes DNA by linear flow dichroism analysis; format: nucleic-acid assay; conditions: Salmonidae
# How it was run: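 Salmon testes DNA (1.9 × 10^-3 M) in ETN buffer (10 mM Tris, 10 mM NaCl, 1 mM EDTA, pH 7). Linear dichroism spectra were recorded at 25 °C over a range of [drug]/[DNA] ratios on a spectropolarimeter converted for LD.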
# A2B1 [17] = assay: Cytotoxicity against mouse A2B1 cells after 24 to 96 hrs by MTS assay; format: functional, cell-based; how it was run: as §3
# yB8 [18] = assay: Induction apoptosis in mouse yB8 cells assessed as relative caspase activity at 10 uM/L after 2 hrs by rhodamine 110 fluorescence assay; format: functional, cell-based; how it was run: as §4
# yD1 [19] = assay: Induction apoptosis in mouse yD1 cells assessed as relative caspase activity at 10 uM/L after 2 hrs by rhodamine 110 fluorescence assay; format: functional, cell-based; how it was run: as §4
# yB8 [20] = assay: Induction apoptosis in mouse yB8 cells assessed as ROS production at 10 uM/L using DCFH-DA by flow cytometry relative to control; format: functional, cell-based; how it was run: as §1
# Craf/Cmyc [21] = assay: Cytotoxicity against mouse Craf/Cmyc cells after 24 to 96 hrs by MTS assay; format: functional, cell-based; how it was run: as §3
# yD12 [22] = assay: Cytotoxicity against mouse yD12 cells after 24 to 96 hrs by MTS assay; format: functional, cell-based; how it was run: as §3
# Bos taurus = species on record: Bos taurus; assay: Inhibition of calf thymus topoisomerase 1-mediated relaxation of supercoiled pBR322 at 100 uM after 60 mins using ethidium bromide staining by agarose gel electrophoresis
# How it was run: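 Supercoiled pBR322 (0.25 µg) with 2 U calf thymus topoisomerase I and test compound, 60 min at 37 °C in 20 µl reaction buffer. Stopped with SDS/bromophenol blue/glycerol plus 50 µg/mL proteinase K, 30 min at 37 °C. Run on 1% agarose at room temperature, stained with ethidium bromide 1 µg/mL in TAE, imaged under UV.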
# yA3 [23] = assay: Induction apoptosis in mouse yA3 cells assessed as relative caspase activity at 10 uM/L after 2 hrs by rhodamine 110 fluorescence assay; format: functional, cell-based; how it was run: as §4
# yD12 [24] = assay: Induction apoptosis in mouse yD12 cells assessed as ROS production at 10 uM/L using DCFH-DA by flow cytometry relative to control; format: functional, cell-based; how it was run: as §1
# B3 [25] = assay: Cytotoxicity against mouse B3 cells after 24 to 96 hrs by MTS assay; format: functional, cell-based; how it was run: as §3
# yA7 [26] = assay: Induction apoptosis in mouse yA7 cells assessed as ROS production at 10 uM/L using DCFH-DA by flow cytometry relative to control; format: functional, cell-based; how it was run: as §1
# A2C12 [27] = assay: Induction apoptosis in mouse A2C12 cells assessed as ROS production at 10 uM/L using DCFH-DA by flow cytometry relative to control; format: functional, cell-based; how it was run: as §1
# Mus musculus [28] = species on record: Mus musculus; assay: Induction apoptosis in mouse betaD5 cells assessed as relative caspase activity at 10 uM/L after 2 hrs by rhodamine 110 fluorescence assay; format: functional, cell-based; how it was run: as §4
# Craf/Cmyc [29] = assay: Induction apoptosis in mouse Craf/Cmyc cells assessed as ROS production at 10 uM/L using DCFH-DA by flow cytometry relative to control; format: functional, cell-based; how it was run: as §1
# HL-60 = assay: Cytotoxicity against human HL60 cells after 72 hrs by trypan blue assay; format: functional, cell-based; conditions: HL-60, 72 h; how it was run: as §2
# Mus musculus [30] = species on record: Mus musculus; assay: Cytotoxicity against mouse betaD5 cells after 24 to 96 hrs by MTS assay; format: functional, cell-based; how it was run: as §3
# yB8 [31] = assay: Cytotoxicity against mouse yB8 cells after 24 to 96 hrs by MTS assay; format: functional, cell-based; how it was run: as §3
# Mus musculus [32] = species on record: Mus musculus; assay: Induction apoptosis in mouse betaD10 cells assessed as ROS production at 10 uM/L using DCFH-DA by flow cytometry relative to control; format: functional, cell-based; how it was run: as §1
# yA7 [33] = assay: Induction apoptosis in mouse yA7 cells assessed as relative caspase activity at 10 uM/L after 2 hrs by rhodamine 110 fluorescence assay; format: functional, cell-based; how it was run: as §4
# HUVEC = assay: Antiangiogenic activity in HUVEC cocultured with human PaSMC assessed as inhibition of capillary-like network formation at 25 nM after 72 hrs; format: functional, cell-based
# How it was run: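 RFP-expressing HUVEC (early passage, passage 5) co-seeded with pulmonary artery vSMC (5×10^4 PaSMC plus 10×10^3 HUVEC per well) in EGM-2, briefly spun at 200 g and allowed to attach for 3 h. Compounds were added at final 2–200 nM, two replicates per concentration, at 37 °C, 5% CO₂. Network was imaged at 72 h with automated imaging, and tube length was quantified by image analysis.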
smiles,measurement,setting,value
CC[C@@]1(OC(=O)NCCN2C(=O)CCCCCCCCC2=O)C(=O)OCc2c1cc1n(c2=O)Cc2cc3ccccc3nc2-1,Activity,Mus musculus [1],inactive
same,Activity,A2B1 [2],inactive
same,pIC50,HeLa,5.08
same,Activity,yA3 [3],Active
same,Activity,Mus musculus [4],Active
same,Activity,A2C12 [5],inactive
same,Activity,Craf/Cmyc [6],inactive
same,Activity,A2B1 [7],inactive
same,Activity,A2C12 [8],Active
same,Activity,B3 [9],inactive
same,Activity,yD1 [10],inactive
same,Activity,[11],inactive
same,Activity,B3 [12],inactive
same,Activity,yA7 [13],Active
same,Activity,yD12 [14],inactive
same,Activity,Mus musculus [15],inactive
same,Activity,yA3 [16],inactive
same,pIC50,A-431,5.73
same,Activity,Nucleic Acid,inactive
same,Activity,A2B1 [17],Active
same,Activity,yB8 [18],inactive
same,Activity,yD1 [19],inactive
same,Activity,yB8 [20],inactive
same,Activity,Craf/Cmyc [21],Active
same,Activity,yD12 [22],Active
same,Activity,Bos taurus,inactive
same,Activity,yA3 [23],inactive
same,Activity,yD12 [24],inactive
same,Activity,B3 [25],Active
same,Activity,yA7 [26],inactive
same,Activity,A2C12 [27],inactive
same,Activity,Mus musculus [28],inactive
same,Activity,Craf/Cmyc [29],inactive
same,pIC50,HL-60,4.91
same,Activity,Mus musculus [30],Active
same,Activity,yB8 [31],Active
same,Activity,Mus musculus [32],inactive
same,Activity,yA7 [33],inactive
CC[C@@]1(OC(=O)NCCNC(=O)CSSCC(=O)NCCNC(=O)O[C@]2(CC)C(=O)OCc3c2cc2n(c3=O)Cc3cc4ccccc4nc3-2)C(=O)OCc2c1cc1n(c2=O)Cc2cc3ccccc3nc2-1,Activity,[11],inactive
same,Activity,Nucleic Acid,inactive
CC[C@@]1(O)C(=O)OCc2c1cc1n(c2=O)Cc2cc3ccccc3nc2-1 [CAMPTOTHECIN],pIC50,HeLa,8.05
same,inhibition,HUVEC,Active
same,pIC50,A-431,7.96
same,pIC50,HL-60,7.77

# — ChEMBL document CHEMBL1629436, “Synthesis and biological evaluation of new camptothecin derivatives obtained by modification of position 20” (Bioorg Med Chem, 2010)
